Results as given in ChEMBL document CHEMBL3352107, “Development of radamide analogs as Grp94 inhibitors” (Bioorg Med Chem, 2014).
Calls of active or inactive are those of the source. The rule behind the calls is not given here.

Columns and labels:
[1] = target: Heat shock protein HSP 90-alpha (Homo sapiens) (UniProt P07900); experiment: Inhibition of Hsp90alpha in human RPMI18226 cells assessed as Akt degradation at 5 fold antiproliferative IC50 concentration by Western blot analysis; format: cell-based
Procedure, shortened: (§1)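 Cells plated in 6-well plates and exposed 24 h to high and low compound concentrations, 15 μM radicicol, or DMSO only (0.25% DMSO final). Lysed in MPER with protease inhibitors on ice and clarified at 4°C. Protein measured by BCA. 20 μg per lane run reducing on SDS-PAGE, blotted to PVDF and probed with specific antibodies, HRP secondary, chemiluminescence. For IGF-II, medium volumes normalized to equal actin were blotted.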

[2] = tested on: MDA-MB-231; experiment: Antiproliferative activity against human MDA-MB-231 cells after 72 hrs by MTS/PMS proliferation assay; format: functional, cell-based; details: MDA-MB-231, 72 h
Procedure, shortened: (§2)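 Cells kept in RPMI1640 (RPMI 8226) or DMEM (MDA-MB-231) with nonessential amino acids, 2 mM L-glutamine, penicillin/streptomycin and 10% FBS at 37°C, 5% CO2. Seeded at 2000/well, attached overnight, then given compound across a concentration range in 1% DMSO final for 72 h. Viable cells read by MTS/PMS. 1% DMSO wells set as 100%. IC50 from separate triplicate experiments.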

[3] = target: Heat shock protein HSP 90-alpha (Homo sapiens) (UniProt P07900); experiment: Inhibition of Hsp90alpha in human MDA-MB-231 cells assessed as Akt degradation at 80 uM by Western blot analysis; format: cell-based; procedure, shortened: as §1
[4] = tested on: MDA-MB-231; experiment: Cytotoxicity against human MDA-MB-231 cells at 2.5 to 25 uM after 24 hrs; format: cell-based; details: mda-mb-231, 24 h
[5] = target: Endoplasmin (Homo sapiens) (UniProt P14625); experiment: Inhibition of Gpr94 in human MDA-MB-231 cells assessed as decrease in IGF-II secretion at 1 to 10 uM by Western blot analysis; format: cell-based; procedure, shortened: as §1
[6] = target: Heat shock protein HSP 90-alpha (Homo sapiens) (UniProt P07900); experiment: Inhibition of Hsp90alpha in human MDA-MB-231 cells assessed as cyclin D1 degradation at 80 uM by Western blot analysis; format: cell-based; procedure, shortened: as §1
[7] = target: Heat shock protein HSP 90-alpha (Homo sapiens) (UniProt P07900); experiment: Inhibition of Hsp90alpha in human RPMI18226 cells assessed as cyclin D1 degradation at 5 fold antiproliferative IC50 concentration by Western blot analysis; format: cell-based; procedure, shortened: as §1
[8] = target: Endoplasmin (Homo sapiens) (UniProt P14625); experiment: Inhibition of Gpr94 in human RPMI18226 cells assessed as decrease in IGF-II secretion at 0.25 to 2 fold antiproliferative IC50 concentration by Western blot analysis; format: cell-based; procedure, shortened: as §1
[9] = tested on: MDA-MB-231; experiment: Inhibition of cell migration in human MDA-MB-231 cells assessed as reduction of cell migrated into scratched area after 16 to 24 hrs by wound healing assay; format: functional, cell-based
Procedure, shortened: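 Cells seeded at 200000/well and grown 24 h to a confluent monolayer at 37°C, 5% CO2. Each well scratched with a sterile pipet tip and photographed at 0 h. Compound added at 2.5 up to 25 μM (0.25% DMSO final). Migration into the wound photographed at 16 and 24 h. Quadruplicate wells on two different days.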

[10] = target: Endoplasmin (Homo sapiens) (UniProt P14625); experiment: Inhibition of recombinant Grp94 (unknown origin) assessed as tracer bound at 25 uM after 24 hrs by fluorescence polarization assay relative to control; parameters: scale not given: the % may be the effect or the level left
Procedure, shortened: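 Single-point screen at 25 μM. Recombinant cGrp94 (10 nM) and FITC-geldanamycin tracer (6 nM) incubated 24 h at 4°C with rocking in HEPES pH 7.3 buffer containing molybdate, DTT, NP-40 and BGG (1% DMSO). Polarization read at 485/528 nm. Percent tracer bound scaled between DMSO mP (100%) and free tracer mP (0%). Geldanamycin 50 nM was the positive control. Triplicate.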

[11] = Antiproliferative activity against human RPMI18226 cells after 72 hrs by MTS/PMS proliferation assay; format: functional, cell-based; details: RPMI18226, 72 h; procedure, shortened: as §2
[12] = target: Endoplasmin (Homo sapiens) (UniProt P14625); experiment: Binding affinity to Gpr94 in human MDA-MB-231 cells assessed as conformational change using 9G10 antibody by immunoblotting analysis; format: cell-based
Procedure, shortened: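 MDA-MB-231 cells treated overnight at 10 μM (high) or 1 μM (low). Radicicol 15 μM was the positive control and DMSO the negative control. Detergent lysates immunoprecipitated with the conformation-specific anti-Grp94 antibody 9G10, which recognizes only open, unliganded Grp94, on protein G magnetic beads. Precipitates immunoblotted for Grp94.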

[13] = target: Endoplasmin (Homo sapiens) (UniProt P14625); experiment: Binding affinity to Gpr94 in human RPMI18226 cells using 9G10 antibody by immunoblotting analysis; format: cell-based
Procedure, shortened: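 Radicicol 15 μM was the positive control and DMSO the negative control. Detergent lysates pulled down with conformation-specific anti-Grp94 antibody 9G10 on protein G magnetic beads, then immunoblotted for Grp94.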

[14] = target: Heat shock protein HSP 90-alpha (Homo sapiens) (UniProt P07900); experiment: Inhibition of Hsp90alpha in human RPMI18226 cells assessed as cyclin D1 degradation at 0.5 to 5 fold antiproliferative IC50 concentration by Western blot analysis; format: cell-based; procedure, shortened: as §1
[15] = target: Heat shock protein HSP 90-alpha (Homo sapiens) (UniProt P07900); experiment: Inhibition of Hsp90alpha in human MDA-MB-231 cells assessed as Akt degradation at 60 uM by Western blot analysis; format: cell-based; procedure, shortened: as §1
[16] = target: Heat shock protein HSP 90-alpha (Homo sapiens) (UniProt P07900); experiment: Inhibition of Hsp90alpha in human MDA-MB-231 cells assessed as cyclin D1 degradation at 60 uM by Western blot analysis; format: cell-based; procedure, shortened: as §1
[17] = target: Heat shock protein HSP 90-alpha (Homo sapiens) (UniProt P07900); experiment: Inhibition of Hsp90alpha in human RPMI18226 cells assessed as Akt degradation at 0.5 to 5 fold antiproliferative IC50 concentration by Western blot analysis; format: cell-based; procedure, shortened: as §1
[18] = target: Endoplasmin (Homo sapiens) (UniProt P14625); experiment: Inhibition of recombinant Grp94 (unknown origin) assessed as tracer bound at 25 uM after 24 hrs by fluorescence polarization assay relative to HSP90alpha (unknown origin)
Procedure, shortened: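 Compounds at 25 μM incubated 24 h with either cGrp94 or Hsp90α plus FITC-geldanamycin tracer (1% DMSO) to compare the two isoforms. Fluorescence polarization gave percent tracer bound, with DMSO as 100% and free tracer as 0%. Geldanamycin 50 nM was the positive control. Triplicate.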

Chain of Endoplasmin (Homo sapiens) (P14625 whole entry, canonical isoform): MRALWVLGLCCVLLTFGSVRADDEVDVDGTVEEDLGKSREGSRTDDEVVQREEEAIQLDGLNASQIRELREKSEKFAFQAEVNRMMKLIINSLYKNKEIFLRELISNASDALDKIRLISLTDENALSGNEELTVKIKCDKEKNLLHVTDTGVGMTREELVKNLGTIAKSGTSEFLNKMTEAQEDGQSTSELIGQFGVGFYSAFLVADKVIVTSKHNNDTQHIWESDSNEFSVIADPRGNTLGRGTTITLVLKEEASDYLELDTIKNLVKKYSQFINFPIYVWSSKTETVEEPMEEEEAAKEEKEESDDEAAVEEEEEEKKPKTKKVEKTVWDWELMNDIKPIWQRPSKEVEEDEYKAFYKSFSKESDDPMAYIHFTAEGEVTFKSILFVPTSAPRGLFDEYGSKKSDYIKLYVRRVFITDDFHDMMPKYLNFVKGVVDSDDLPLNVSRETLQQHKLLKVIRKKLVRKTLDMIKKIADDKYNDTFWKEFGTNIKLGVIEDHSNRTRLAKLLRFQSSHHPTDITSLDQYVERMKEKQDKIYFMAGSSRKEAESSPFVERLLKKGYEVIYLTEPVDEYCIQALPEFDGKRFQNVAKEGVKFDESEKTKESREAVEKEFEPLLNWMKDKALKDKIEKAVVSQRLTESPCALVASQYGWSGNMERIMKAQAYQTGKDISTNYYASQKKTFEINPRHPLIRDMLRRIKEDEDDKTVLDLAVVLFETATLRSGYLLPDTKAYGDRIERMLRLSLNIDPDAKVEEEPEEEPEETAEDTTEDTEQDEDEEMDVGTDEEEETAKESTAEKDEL

Structure (SMILES)	Activity [10]	other results
COC(=O)c1c(O)cc(O)c(Cl)c1CCC(=O)Nc1nccs1	6.6%	inhibition [1]: Active; IC50 [2]: 16 µM; inhibition [3]: Active; Activity [4]: Non-toxic; inhibition [5]: Active; inhibition [6]: Active; inhibition [7]: Active; inhibition [8]: Active; inhibition [9]: Dose-dependent effect; IC50 [11]: 7.83 µM; Activity [12]: Dose-dependent effect; Activity [13]: Dose-dependent effect
COC(=O)c1c(O)cc(O)c(Cl)c1CCC(=O)Nc1ccc(Br)cc1	2.1%	Ratio [18]: 27
COC(=O)c1c(O)cc(O)c(Cl)c1CCC(=O)Nc1ncccc1Br	0.2%	
COC(=O)c1c(O)cc(O)c(Cl)c1CCC(=O)Nc1ccccc1N	20.5%	
COC(=O)c1c(O)cc(O)c(Cl)c1CCC(=O)Nc1ccc(Cl)cc1	15.7%	
COC(=O)c1c(O)cc(O)c(Cl)c1CCC(=O)NCCc1ccccc1	33%	
COC(=O)c1c(O)cc(O)c(Cl)c1CCC(=O)Nc1ccc(Br)c(Cl)c1	71.4%	
COC(=O)c1c(O)cc(O)c(Cl)c1CCC(=O)Nc1ccc(I)cc1	29.8%	
COC(=O)c1c(O)cc(O)c(Cl)c1CCC(=O)Nc1ccc(F)cc1	10.9%	
COC(=O)c1c(O)cc(O)c(Cl)c1CCC(=O)NNc1ccccc1	26.3%	
COC(=O)c1c(O)cc(O)c(Cl)c1CCC(=O)Nc1ccc(C)cc1	18.7%	
COC(=O)c1c(O)cc(O)c(Cl)c1CCC(=O)Nc1nnc(Br)s1	5.1%	
COC(=O)c1c(O)cc(O)c(Cl)c1CCC(=O)Nc1cccc(C(F)(F)F)c1	39.4%	
COC(=O)c1c(O)cc(O)c(Cl)c1CCC(=O)Nc1ncccn1	16.7%	
COC(=O)c1c(O)cc(O)c(Cl)c1CCC(=O)Nc1ccccc1O	18%	
COC(=O)c1c(O)cc(O)c(Cl)c1CCC(=O)Nc1cccc(F)c1	11%	
COC(=O)c1c(O)cc(O)c(Cl)c1CCC(=O)Nc1ccccc1OC	16.1%	
COC(=O)c1c(O)cc(O)c(Cl)c1CCC(=O)Nc1ccc(O)cc1	6.5%	
CCN(C(=O)CCc1c(Cl)c(O)cc(O)c1C(=O)OC)c1ccccc1	18.6%	
COC(=O)c1c(O)cc(O)c(Cl)c1CCC(=O)Nc1cnccn1	16.6%	
COC(=O)c1c(O)cc(O)c(Cl)c1CCC(=O)Nc1cc(Cl)cc(Cl)c1	15.6%	
COC(=O)c1c(O)cc(O)c(Cl)c1CCC(=O)Nc1cnncn1	19.5%	
COC(=O)c1c(O)cc(O)c(Cl)c1CCC(=O)Nc1cccc(Cl)n1	1.4%	
COC(=O)c1c(O)cc(O)c(Cl)c1CCC(=O)Nc1ncc(Cl)s1	22.4%	
COC(=O)c1c(O)cc(O)c(Cl)c1CCC(=O)Nc1ncc(Br)s1	27.7%	
COC(=O)c1c(O)cc(O)c(Cl)c1CCC(=O)Nc1cc(Cl)ccn1	7.7%	
COC(=O)c1c(O)cc(O)c(Cl)c1CCC(=O)Nc1ccc(C#N)cc1	5.4%	
COC(=O)c1c(O)cc(O)c(Cl)c1CCC(=O)Nc1cccc(NC(C)=O)c1	8.3%	

Continued, in another order:

Activity [10]	Structure (SMILES)	other results
1%	COC(=O)c1c(O)cc(O)c(Cl)c1CCC(=O)Nc1ccccn1	IC50 [2]: 12 µM; Activity [4]: Non-toxic; inhibition [5]: Active; inhibition [14]: inactive; inhibition [8]: Active; inhibition [9]: Dose-dependent effect; inhibition [15]: inactive; IC50 [11]: 9.12 µM; inhibition [16]: inactive; Activity [12]: Dose-dependent effect; inhibition [17]: inactive; Activity [13]: Dose-dependent effect
3.4%	COC(=O)c1c(O)cc(O)c(Cl)c1CCC(=O)Nc1ccccc1C	
13.4%	COC(=O)c1c(O)cc(O)c(Cl)c1CCC(=O)Nc1ccccc1C(F)(F)F	
3.5%	COC(=O)c1c(O)cc(O)c(Cl)c1CCC(=O)Nc1cccc(O)c1	
15.7%	COC(=O)c1c(O)cc(O)c(Cl)c1CCC(=O)Nc1ccc(N)cc1	
24.9%	COC(=O)c1c(O)cc(O)c(Cl)c1CCC(=O)Nc1cccc(Cl)c1Br	
59%	COC(=O)c1c(O)cc(O)c(Cl)c1CCC(=O)Nc1ccc(C(C)C)cc1	
14.9%	COC(=O)c1c(O)cc(O)c(Cl)c1CCC(=O)Nc1cccnc1	
8.7%	COC(=O)c1c(O)cc(O)c(Cl)c1CCC(=O)Nc1nncs1	
27.4%	COC(=O)c1c(O)cc(O)c(Cl)c1CCC(=O)Nc1cccc(OC)c1	
7.9%	COC(=O)c1c(O)cc(O)c(Cl)c1CCC(=O)Nc1ccccc1I	
19.8%	COC(=O)c1c(O)cc(O)c(Cl)c1CCC(=O)Nc1ccccc1	
50.7%	COC(=O)c1c(O)cc(O)c(Cl)c1CCC(=O)Nc1ccc(Br)cc1Br	
85%	COC(=O)c1c(O)cc(O)c(Cl)c1CCC(=O)Nc1ccc(-c2ccccc2)cc1	
0.1%	COC(=O)c1c(O)cc(O)c(Cl)c1CCC(=O)Nc1ccc(Br)cn1	
9.3%	COC(=O)c1c(O)cc(O)c(Cl)c1CCC(=O)Nc1cccc(Br)c1	
12.7%	C#Cc1ccc(NC(=O)CCc2c(Cl)c(O)cc(O)c2C(=O)OC)cc1	
46.8%	COC(=O)c1c(O)cc(O)c(Cl)c1CCC(=O)Nc1cccc(-c2ccccc2)c1	

Activity [10]	Structure (SMILES)	other results
2.5%	COC(=O)c1c(O)cc(O)c(Cl)c1CCC(=O)N(O)c1ccccc1	
26.1%	COC(=O)c1c(O)cc(O)c(Cl)c1CCC(=O)NC1CCCCC1	
16.7%	COC(=O)c1c(O)cc(O)c(Cl)c1CCC(=O)N(C)c1ccccc1	
65.8%	COC(=O)c1c(O)cc(O)c(Cl)c1CCC(=O)NCc1ccccc1	
16.3%	COC(=O)c1c(O)cc(O)c(Cl)c1CCC(=O)Nc1ccccc1F	
34.9%	COC(=O)c1c(O)cc(O)c(Cl)c1CCC(=O)Nc1ccncc1	
11.6%	COC(=O)c1c(O)cc(O)c(Cl)c1CCC(=O)Nc1cncnc1	
12.2%	COC(=O)c1c(O)cc(O)c(Cl)c1CCC(=O)Nc1cccnn1	
23%	COC(=O)c1c(O)cc(O)c(Cl)c1CCC(=O)N1CCc2ccccc21	
30.2%	COC(=O)c1c(O)cc(O)c(Cl)c1CCC(=O)N(c1ccccc1)C(C)C	
0.1%	COC(=O)c1c(O)cc(O)c(Cl)c1CCC(=O)Nc1cccc(Cl)c1	Ratio [18]: 25
6.1%	COC(=O)c1c(O)cc(O)c(Cl)c1CCC(=O)Nc1ccccc1Br	
19.8%	COC(=O)c1c(O)cc(O)c(Cl)c1CCC(=O)Nc1ccc(OC)cc1	
10.2%	COC(=O)c1c(O)cc(O)c(Cl)c1CCC(=O)Nc1ncns1	
0.1%	COC(=O)c1c(O)cc(O)c(Cl)c1CCC(=O)Nc1ccccc1Cl	Ratio [18]: 8
34.5%	COC(=O)c1c(O)cc(O)c(Cl)c1CCC(=O)Nc1ccc(C(F)(F)F)cc1	
17.4%	COC(=O)c1c(O)cc(O)c(Cl)c1CCC(=O)Nc1cccc(N)c1	
9.8%	COC(=O)c1c(O)cc(O)c(Cl)c1CCC(=O)Nc1ncccc1Cl	
